{"source": "ChEMBL document CHEMBL1143271", "about": "“Synthesis and CB1 cannabinoid receptor affinity of 4-alkoxycarbonyl-1,5-diaryl-1,2,3-triazoles” (Bioorg Med Chem Lett, 2009)"}
{"target": "Cannabinoid receptor 1 (Rattus norvegicus, UniProt P20272)", "sequence (P20272 whole entry)": "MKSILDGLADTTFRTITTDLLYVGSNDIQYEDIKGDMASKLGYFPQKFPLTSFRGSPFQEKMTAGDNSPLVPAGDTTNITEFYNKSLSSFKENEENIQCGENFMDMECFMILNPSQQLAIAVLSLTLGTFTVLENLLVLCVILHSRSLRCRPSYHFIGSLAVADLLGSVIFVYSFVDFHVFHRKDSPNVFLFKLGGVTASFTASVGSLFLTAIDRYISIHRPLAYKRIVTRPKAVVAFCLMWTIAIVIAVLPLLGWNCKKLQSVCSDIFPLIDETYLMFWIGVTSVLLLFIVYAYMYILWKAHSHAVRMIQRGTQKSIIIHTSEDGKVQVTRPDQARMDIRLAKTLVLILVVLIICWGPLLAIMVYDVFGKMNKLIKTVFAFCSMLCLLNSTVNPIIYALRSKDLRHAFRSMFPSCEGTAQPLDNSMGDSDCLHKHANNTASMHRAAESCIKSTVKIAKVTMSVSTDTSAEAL", "test": "Displacement of [3H]SR141716 from CB1 receptor in rat cerebellum homogenate", "format": "tissue-based", "method_in_brief": "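Competition binding against [3H]SR141716 in rat cerebellum homogenates. Each concentration was run in triplicate, and each experiment was repeated three times. Data were fitted by non-linear regression, and values are mean ± SEM of three experiments.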", "units": {"Ki": "nM"}}
{"smiles": "O=C(OCc1ccccc1)c1nnn(-c2ccc(Cl)cc2Cl)c1-c1ccc(Cl)cc1", "Ki": 97}
{"smiles": "O=C(OC1CCCCC1)c1nnn(-c2ccc(Cl)cc2Cl)c1-c1ccc(Cl)cc1", "Ki": 240}
{"smiles": "O=C(NN1CCCCC1)c1nnn(-c2ccc(Cl)cc2Cl)c1-c1ccc(Cl)cc1", "Ki": 590}
{"smiles": "COC(=O)c1nnn(-c2ccc(Cl)cc2)c1-c1ccc(Cl)cc1", "Ki": 4400}
{"smiles": "CCCOC(=O)c1nnn(-c2ccc(Cl)cc2Cl)c1-c1ccc(Cl)cc1", "Ki": 4.6}
{"smiles": "Clc1ccc(-c2cnnn2-c2ccc(Cl)cc2)cc1", "Ki": 6900}
{"smiles": "Clc1ccc(-c2cnnn2-c2ccc(Cl)cc2Cl)cc1", "Ki": 1420}
{"smiles": "CCOC(=O)c1nnn(-c2ccc(Cl)cc2Cl)c1-c1ccc(Cl)cc1", "Ki": 180}
{"smiles": "O=C(Oc1ccccc1)c1nnn(-c2ccc(Cl)cc2Cl)c1-c1ccc(Cl)cc1", "Ki": 11}
{"smiles": "COC(=O)c1nnn(-c2ccc(Cl)cc2Cl)c1-c1ccc(Cl)cc1", "Ki": 66}
